Test results reported in PMC7571300 (ACS Pharmacology & Translational Science, 2020).
Like-named read-outs stand apart in the source and are kept apart here.

Experiments:
EV-A71 2A^pro [1] = target: T1, EV-A71 2A^pro (Enterovirus A71, UniProt B9VUU3); experiment: FRET-based enzymatic assay; assay type: biochemical
T1 sequence (B9VUU3 863-1012): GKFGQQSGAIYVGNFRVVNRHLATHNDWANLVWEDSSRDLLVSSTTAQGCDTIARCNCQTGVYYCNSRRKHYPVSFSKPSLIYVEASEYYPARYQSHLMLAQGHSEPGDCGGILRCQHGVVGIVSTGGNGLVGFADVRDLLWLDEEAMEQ

EV-A71 3C^pro [2] = target: T2, EV-A71 3C^pro (Enterovirus A71, UniProt B9VUU3); experiment: FRET-based enzymatic assay; assay type: biochemical
EV-D68 2A^pro [3] = target: T3, EV-D68 2A^pro (Enterovirus D68, UniProt A0A097BW19); experiment: FRET-based enzymatic assay; assay type: biochemical
T3 sequence (A0A097BW19 863-1009): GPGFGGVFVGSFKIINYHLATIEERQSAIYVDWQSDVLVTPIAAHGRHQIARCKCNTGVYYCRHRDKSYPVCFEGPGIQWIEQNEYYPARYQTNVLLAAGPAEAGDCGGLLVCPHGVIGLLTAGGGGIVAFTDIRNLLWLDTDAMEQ

EV-D68 3C^pro [4] = target: T4, EV-D68 3C^pro (Enterovirus D68, UniProt A0A097BW19); experiment: biochemical
T4 sequence (A0A097BW19 1550-1732): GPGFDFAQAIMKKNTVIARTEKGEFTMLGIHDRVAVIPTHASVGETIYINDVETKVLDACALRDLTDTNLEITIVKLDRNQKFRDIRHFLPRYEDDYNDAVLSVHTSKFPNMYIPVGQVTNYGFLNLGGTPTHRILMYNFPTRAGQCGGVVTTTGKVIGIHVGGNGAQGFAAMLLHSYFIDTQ

SARS-CoV-2 M^pro [5] = target: T5, SARS-CoV-2 M^pro (Severe acute respiratory syndrome coronavirus 2, UniProt P0DTD1); experiment: Thermal shift binding assay; details: for Tm change, SARS-CoV-2 M^pro: 4 mM DTT, 40 μM compound (shikonin 10 μM), 3 μM protease
SARS-CoV-2 PL^pro = SARS-CoV-2 PL^pro (Severe acute respiratory syndrome coronavirus 2, UniProt P0DTD1); experiment: Thermal shift binding assay; details: 4 mM DTT; 40 μM compound (shikonin 10 μM); 3 μM protease
How it was run: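 SARS-CoV-2 PLpro (ORF1ab 1564–1876, strain WIV04) was expressed from pET28b(+) in BL21(DE3) (0.5 mM IPTG, 18 °C, 24 h), Ni-NTA purified and eluted with 300 mM imidazole. Protein (3 μM) in 50 mM HEPES pH 7.5, 0.01% Triton X-100, with or without 4 mM DTT, sat with test compound or DMSO for 30 min at 30 °C. SYPRO orange (1×) was added and a 20–90 °C ramp at 0.05 °C/s applied. Tm was from a Boltzmann fit.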

EV-A71 2A^pro [6] = target: T1, EV-A71 2A^pro; experiment: Thermal shift binding assay; details: 4 mM DTT; 40 μM compound (shikonin 10 μM); 3 μM protease
How it was run: (§1)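 Codon-optimised 2Apro was expressed in E. coli from pET28b(+), from EV-A71/7D3 or EV-D68 US/KY/14–18953. Protease (3 μM) in 50 mM Tris pH 7.0, 150 mM NaCl, 10% glycerol, with or without 4 mM DTT, was preincubated with test compound or DMSO at 30 °C for 30 min. SYPRO orange (1×) was then added and fluorescence followed over 20–90 °C at 0.05 °C/s. Tm was taken as the transition mid log (Boltzmann model).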

EV-A71 3C^pro [7] = target: T2, EV-A71 3C^pro; experiment: Thermal shift binding assay; details: 4 mM DTT; 40 μM compound (shikonin 10 μM); 3 μM protease
How it was run: (§2)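 3Cpro (EV-A71/7D3 or EV-D68 US/KY/14–18953; codon-optimised, pET28b(+), BL21(DE3), 0.5 mM IPTG at 18 °C for 24 h, Ni-NTA purified) was used at 3 μM. Buffer was 50 mM Tris pH 7.0, 150 mM NaCl, 1 mM EDTA, 10% glycerol, with or without 4 mM DTT. Protease was preincubated with test compound or DMSO (30 °C, 30 min), then SYPRO orange (1×) added and a 20–90 °C ramp (0.05 °C/s) run. Tm came from a Boltzmann fit.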

EV-D68 2A^pro [8] = target: T3, EV-D68 2A^pro; experiment: Thermal shift binding assay; details: 4 mM DTT; 40 μM compound (shikonin 10 μM); 3 μM protease
How it was run: as §1

EV-D68 3C^pro [9] = target: T4, EV-D68 3C^pro; experiment: Thermal shift binding assay; details: for Tm change, EV-D68 3C^pro: 4 mM DTT, 40 μM compound (shikonin 10 μM), 3 μM protease
How it was run: as §2

SARS-CoV-2 M^pro [10] = target: T5, SARS-CoV-2 M^pro; assay type: binding
SARS-CoV-2 = details: at 10 μM; cited from earlier work
in vitro = details: human, CC50 (EV-A71 CPE assay conditions), RD cells, no virus, 37 °C, no MgCl2
[11] = EV-A71 2A^pro IC50, with 4 mM DTT
[12] = EV-A71 3C^pro IC50, with 4 mM DTT
[13] = EV-D68 2A^pro IC50, with 4 mM DTT
[14] = EV-D68 3C^pro IC50, with 4 mM DTT

SMILES	IC50 (EV-A71 2A^pro [1]; EV-A71 2A^pro IC50, no DTT)	IC50 (EV-A71 2A^pro [1]; [11])	IC50 (EV-A71 3C^pro [2]; EV-A71 3C^pro IC50, no DTT)	IC50 (EV-A71 3C^pro [2]; [12])	IC50 (EV-D68 2A^pro [3]; EV-D68 2A^pro IC50, no DTT)	IC50 (EV-D68 2A^pro [3]; [13])	IC50 (EV-D68 3C^pro [4]; EV-D68 3C^pro IC50, no DTT)	IC50 (EV-D68 3C^pro [4]; [14])	Tm change, SARS-CoV-2 M^pro (SARS-CoV-2 M^pro [5])	Tm change, SARS-CoV-2 PL^pro (SARS-CoV-2 PL^pro)	Tm change, EV-A71 2A^pro (EV-A71 2A^pro [6])	Tm change, EV-A71 3C^pro (EV-A71 3C^pro [7])	Tm change, EV-D68 2A^pro (EV-D68 2A^pro [8])	Tm change, EV-D68 3C^pro (EV-D68 3C^pro [9])	Ligand binding to M^pro dimer (SARS-CoV-2 M^pro [10]; with 4 mM DTT, 10-40 μM drug)	Ligands bound per M^pro dimer (SARS-CoV-2 M^pro [10]; without DTT, 10-40 μM drug)	Reduction of viral replication, viral titer reduction assay (SARS-CoV-2)	CC50 (in vitro)	further results
CCCCCCNC(=O)n1cc(F)c(=O)[nH]c1=O [carmofur]	12.9 ± 4.5 µM	> 60 µM	0.4 ± 0.2 µM	> 60 µM	6.4 ± 1.3 µM	> 60 µM	0.3 µM	> 60 µM	no Tm change	no Tm change	no Tm change	no Tm change	no Tm change	no Tm change	moderate binding	up to three ligands per dimer	no significant antiviral effect	47.2 µM	Tm increase, SARS-CoV-2 M^pro (SARS-CoV-2 M^pro [5]; absence of DTT, 40 μM compound): 4.76 °C; Tm increase, EV-D68 3C^pro (EV-D68 3C^pro [9]; absence of DTT, 40 μM compound): 0.87 °C
CCN(CC)C(=S)SSC(=S)N(CC)CC [disulfiram]	11.8 ± 2.1 µM	> 60 µM	1 ± 0.6 µM	> 60 µM	3.5 ± 0.5 µM	> 60 µM	0.6 ± 0.1 µM	> 60 µM	no Tm change	no Tm change	no Tm change	no Tm change	no Tm change	no Tm change	completely disrupted	up to three	~30%	8.3 µM	–
O=c1c2ccccc2[se]n1-c1ccccc1 [ebselen]	5.9 ± 1.1 µM	> 60 µM	1.2 ± 0.7 µM	> 60 µM	3.6 ± 1 µM	> 60 µM	0.1 µM	> 60 µM	no Tm change	no Tm change	no Tm change	no Tm change	no Tm change	no Tm change	–	–	–	17 µM	Ligand binding to M^pro dimer (SARS-CoV-2 M^pro [10]): completely disrupted; Ligands bound per M^pro dimer (SARS-CoV-2 M^pro [10]): four
